Reference: ChEMBL document CHEMBL1811853, “Design and evaluation of 3-aminopyrazolopyridinone kinase inhibitors inspired by the natural product indirubin” (Bioorg Med Chem, 2011)

What was measured:
[1] = Aqueous solubility of the compound by HPLC analysis; type: physicochemical; conditions: water
In short: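 Solubility determined by HPLC measurement of the concentration in saturated aqueous solutions of the compounds.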

[2] = biological target: Serine/threonine-protein kinase Chk2 (Homo sapiens, UniProt O96017); assay: Inhibition of CHK2 at 30 uM by microfluidic mobility shift assay
In short: (§1)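 Single-concentration screen, singlicate, 30 uM final (diluted from 1 mM DMSO solutions), fluorescently tagged peptide substrate appropriate to each kinase, ATP at apparent Km for each protein. Phosphorylated and unphosphorylated peptides separated electrophoretically; conversion is the phosphorylated peak area over the sum of both peaks. No-inhibitor and no-ATP controls; H89 reference on each plate.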

[3] = biological target: RAC-alpha serine/threonine-protein kinase (Homo sapiens) (UniProt P31749); assay: Inhibition of AKT1 at 30 uM by microfluidic mobility shift assay; in short: as §1
[4] = biological target: MAP kinase-activated protein kinase 2 (Homo sapiens, UniProt P49137); assay: Inhibition of MAPKAPK2 at 30 uM by microfluidic mobility shift assay; in short: as §1
[5] = biological target: Tyrosine-protein kinase Fyn (Homo sapiens, UniProt P06241); assay: Inhibition of FYN at 30 uM by microfluidic mobility shift assay; in short: as §1
[6] = biological target: T1, Aurora kinase A (Homo sapiens) (UniProt O14965); assay: Inhibition of AurA at 30 uM by microfluidic mobility shift assay; in short: as §1
T1 sequence (whole entry): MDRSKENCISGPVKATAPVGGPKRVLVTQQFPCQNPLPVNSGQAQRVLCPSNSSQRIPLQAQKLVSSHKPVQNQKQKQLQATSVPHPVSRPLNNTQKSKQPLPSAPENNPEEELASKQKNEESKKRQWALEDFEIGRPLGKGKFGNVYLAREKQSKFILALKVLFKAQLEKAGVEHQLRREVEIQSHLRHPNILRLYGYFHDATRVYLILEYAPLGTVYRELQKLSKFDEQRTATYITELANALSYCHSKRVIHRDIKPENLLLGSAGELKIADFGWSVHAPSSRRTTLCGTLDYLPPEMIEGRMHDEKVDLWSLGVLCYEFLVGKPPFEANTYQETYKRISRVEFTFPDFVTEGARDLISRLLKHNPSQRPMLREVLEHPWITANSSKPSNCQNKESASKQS

[7] = biological target: Mitogen-activated protein kinase 14 (Homo sapiens, UniProt Q16539); assay: Inhibition of p38alpha at 30 uM by microfluidic mobility shift assay; in short: as §1
[8] = biological target: Mitogen-activated protein kinase 3 (Homo sapiens) (UniProt P27361); assay: Inhibition of ERK1 at 30 uM by microfluidic mobility shift assay; in short: as §1
[9] = biological target: Ribosomal protein S6 kinase alpha-1 (Homo sapiens) (UniProt Q15418); assay: Inhibition of RSK1 at 30 uM by microfluidic mobility shift assay; in short: as §1
[10] = biological target: Mitogen-activated protein kinase 1 (Homo sapiens) (UniProt P28482); assay: Inhibition of ERK2 at 30 uM by microfluidic mobility shift assay; in short: as §1
[11] = biological target: Tyrosine-protein kinase Lck (Homo sapiens, UniProt P06239); assay: Inhibition of LCK at 30 uM by microfluidic mobility shift assay; in short: as §1
[12] = biological target: T2, Serine/threonine-protein kinase Chk1 (Homo sapiens) (UniProt O14757); assay: Inhibition of CHK1 at 30 uM by microfluidic mobility shift assay; in short: as §1
T2 sequence (whole entry): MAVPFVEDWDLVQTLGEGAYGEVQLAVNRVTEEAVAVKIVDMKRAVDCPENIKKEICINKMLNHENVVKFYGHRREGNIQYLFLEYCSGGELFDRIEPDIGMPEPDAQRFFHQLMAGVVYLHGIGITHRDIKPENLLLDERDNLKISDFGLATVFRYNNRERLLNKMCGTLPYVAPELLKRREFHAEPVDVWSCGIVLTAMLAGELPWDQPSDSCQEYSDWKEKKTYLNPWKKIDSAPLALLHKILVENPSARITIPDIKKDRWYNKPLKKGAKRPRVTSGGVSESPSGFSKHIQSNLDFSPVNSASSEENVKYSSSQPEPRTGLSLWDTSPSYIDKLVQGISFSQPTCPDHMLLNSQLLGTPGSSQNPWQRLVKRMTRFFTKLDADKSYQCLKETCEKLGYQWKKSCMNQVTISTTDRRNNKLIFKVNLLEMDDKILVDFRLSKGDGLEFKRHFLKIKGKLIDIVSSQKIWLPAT

[13] = biological target: Tyrosine-protein kinase ABL1 (Homo sapiens, UniProt P00519); assay: Inhibition of ABL at 30 uM by microfluidic mobility shift assay; in short: as §1
[14] = biological target: RAC-beta serine/threonine-protein kinase (Homo sapiens) (UniProt P31751); assay: Inhibition of AKT2 at 30 uM by microfluidic mobility shift assay; in short: as §1
[15] = biological target: Insulin receptor (Homo sapiens) (UniProt P06213); assay: Inhibition of INSR at 30 uM by microfluidic mobility shift assay; in short: as §1
[16] = Inhibition of PKA at 30 uM by microfluidic mobility shift assay; in short: as §1
[17] = biological target: T3, Serine/threonine-protein kinase D2 (Homo sapiens) (UniProt Q9BZL6); assay: Inhibition of PKD2 at 30 uM by microfluidic mobility shift assay; in short: as §1
T3 sequence (whole entry): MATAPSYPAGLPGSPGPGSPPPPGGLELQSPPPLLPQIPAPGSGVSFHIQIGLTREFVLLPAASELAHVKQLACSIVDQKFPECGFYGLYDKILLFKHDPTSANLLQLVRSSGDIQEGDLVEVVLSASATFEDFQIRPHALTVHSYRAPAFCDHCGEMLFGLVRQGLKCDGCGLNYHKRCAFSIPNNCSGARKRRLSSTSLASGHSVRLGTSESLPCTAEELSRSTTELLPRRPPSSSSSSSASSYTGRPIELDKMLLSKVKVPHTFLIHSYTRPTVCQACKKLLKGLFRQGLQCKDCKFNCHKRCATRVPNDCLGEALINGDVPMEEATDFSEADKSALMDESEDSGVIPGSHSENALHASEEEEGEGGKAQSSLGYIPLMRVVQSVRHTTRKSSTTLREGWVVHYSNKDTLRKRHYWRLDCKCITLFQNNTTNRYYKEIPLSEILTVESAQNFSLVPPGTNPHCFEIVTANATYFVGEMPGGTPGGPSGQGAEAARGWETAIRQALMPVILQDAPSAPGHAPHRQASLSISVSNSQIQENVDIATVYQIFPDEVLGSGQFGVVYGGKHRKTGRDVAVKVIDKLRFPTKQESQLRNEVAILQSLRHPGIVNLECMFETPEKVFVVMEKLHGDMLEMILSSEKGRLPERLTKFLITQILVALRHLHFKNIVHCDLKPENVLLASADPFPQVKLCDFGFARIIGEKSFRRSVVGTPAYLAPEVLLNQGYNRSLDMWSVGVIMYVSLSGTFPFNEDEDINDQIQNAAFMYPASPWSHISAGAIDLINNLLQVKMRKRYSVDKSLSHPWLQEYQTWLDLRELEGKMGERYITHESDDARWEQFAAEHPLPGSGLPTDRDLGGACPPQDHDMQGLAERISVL

[18] = biological target: Tyrosine-protein kinase Lyn (Homo sapiens, UniProt P07948); assay: Inhibition of LYN at 30 uM by microfluidic mobility shift assay; in short: as §1
[19] = biological target: T4, MAP kinase-activated protein kinase 5 (Homo sapiens) (UniProt Q8IW41); assay: Inhibition of PRAK1 at 30 uM by microfluidic mobility shift assay; in short: as §1
T4 sequence (whole entry): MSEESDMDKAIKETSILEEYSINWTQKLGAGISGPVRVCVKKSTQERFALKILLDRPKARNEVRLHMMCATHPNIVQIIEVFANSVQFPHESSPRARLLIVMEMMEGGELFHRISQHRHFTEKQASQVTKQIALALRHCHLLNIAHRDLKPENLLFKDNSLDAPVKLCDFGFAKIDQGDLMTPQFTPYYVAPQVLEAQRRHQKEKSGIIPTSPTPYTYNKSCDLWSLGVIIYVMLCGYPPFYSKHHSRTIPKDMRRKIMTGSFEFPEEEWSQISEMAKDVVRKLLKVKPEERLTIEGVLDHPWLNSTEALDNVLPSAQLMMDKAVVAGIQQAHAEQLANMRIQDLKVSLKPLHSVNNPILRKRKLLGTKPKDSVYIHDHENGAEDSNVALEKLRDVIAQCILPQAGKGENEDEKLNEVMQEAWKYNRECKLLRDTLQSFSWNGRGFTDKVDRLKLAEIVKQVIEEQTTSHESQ

[20] = biological target: Proto-oncogene tyrosine-protein kinase Src (Homo sapiens, UniProt P12931); assay: Inhibition of SRC at 30 uM by microfluidic mobility shift assay; in short: as §1
[21] = biological target: Ribosomal protein S6 kinase alpha-5 (Homo sapiens) (UniProt O75582); assay: Inhibition of MSK1 at 30 uM by microfluidic mobility shift assay; in short: as §1
[22] = biological target: Glycogen synthase kinase-3 beta (Homo sapiens) (UniProt P49841); assay: Inhibition of GSK3B at 30 uM by microfluidic mobility shift assay; in short: as §1
[23] = biological target: T5, Protein kinase C zeta type (Homo sapiens) (UniProt Q05513); assay: Inhibition of PKCz at 30 uM by microfluidic mobility shift assay; in short: as §1
T5 sequence (whole entry): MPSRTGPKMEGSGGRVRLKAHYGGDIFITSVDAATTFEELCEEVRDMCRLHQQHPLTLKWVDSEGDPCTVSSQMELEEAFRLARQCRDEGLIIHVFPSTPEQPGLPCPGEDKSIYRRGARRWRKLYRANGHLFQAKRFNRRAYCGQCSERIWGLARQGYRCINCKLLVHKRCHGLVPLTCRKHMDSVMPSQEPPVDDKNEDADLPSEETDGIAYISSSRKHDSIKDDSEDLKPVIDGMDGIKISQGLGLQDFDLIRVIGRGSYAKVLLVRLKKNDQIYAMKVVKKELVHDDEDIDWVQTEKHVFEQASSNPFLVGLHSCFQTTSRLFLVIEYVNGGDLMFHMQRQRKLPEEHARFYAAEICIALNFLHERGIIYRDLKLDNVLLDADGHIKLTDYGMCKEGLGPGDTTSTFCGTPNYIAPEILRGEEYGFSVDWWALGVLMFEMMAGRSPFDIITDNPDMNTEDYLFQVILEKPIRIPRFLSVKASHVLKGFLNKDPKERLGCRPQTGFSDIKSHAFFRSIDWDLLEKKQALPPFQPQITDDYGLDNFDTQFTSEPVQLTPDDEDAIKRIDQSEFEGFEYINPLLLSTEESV

Ribosomal protein S6 kinase alpha-1 (Homo sapiens), sequence (Q15418 whole entry): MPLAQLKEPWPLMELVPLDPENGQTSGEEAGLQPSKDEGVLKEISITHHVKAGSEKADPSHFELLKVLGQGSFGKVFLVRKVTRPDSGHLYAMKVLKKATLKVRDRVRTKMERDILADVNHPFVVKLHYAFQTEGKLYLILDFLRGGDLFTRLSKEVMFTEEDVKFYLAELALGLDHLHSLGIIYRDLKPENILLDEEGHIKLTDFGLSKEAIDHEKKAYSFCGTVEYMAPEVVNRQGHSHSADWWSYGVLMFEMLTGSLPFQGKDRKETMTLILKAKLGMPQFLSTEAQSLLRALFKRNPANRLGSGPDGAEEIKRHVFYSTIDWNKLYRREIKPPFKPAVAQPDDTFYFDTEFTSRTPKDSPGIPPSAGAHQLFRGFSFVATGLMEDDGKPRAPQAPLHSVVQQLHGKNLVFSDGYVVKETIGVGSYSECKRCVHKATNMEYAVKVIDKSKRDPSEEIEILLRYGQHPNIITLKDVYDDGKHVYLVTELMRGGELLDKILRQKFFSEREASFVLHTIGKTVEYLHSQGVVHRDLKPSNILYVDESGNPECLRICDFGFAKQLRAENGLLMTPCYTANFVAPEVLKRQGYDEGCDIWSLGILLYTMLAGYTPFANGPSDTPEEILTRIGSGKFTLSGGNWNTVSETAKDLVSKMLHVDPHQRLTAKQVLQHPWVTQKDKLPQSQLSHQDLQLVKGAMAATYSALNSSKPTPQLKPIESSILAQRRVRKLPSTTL
Tyrosine-protein kinase Lyn, sequence (P07948 2-512 limits assumed): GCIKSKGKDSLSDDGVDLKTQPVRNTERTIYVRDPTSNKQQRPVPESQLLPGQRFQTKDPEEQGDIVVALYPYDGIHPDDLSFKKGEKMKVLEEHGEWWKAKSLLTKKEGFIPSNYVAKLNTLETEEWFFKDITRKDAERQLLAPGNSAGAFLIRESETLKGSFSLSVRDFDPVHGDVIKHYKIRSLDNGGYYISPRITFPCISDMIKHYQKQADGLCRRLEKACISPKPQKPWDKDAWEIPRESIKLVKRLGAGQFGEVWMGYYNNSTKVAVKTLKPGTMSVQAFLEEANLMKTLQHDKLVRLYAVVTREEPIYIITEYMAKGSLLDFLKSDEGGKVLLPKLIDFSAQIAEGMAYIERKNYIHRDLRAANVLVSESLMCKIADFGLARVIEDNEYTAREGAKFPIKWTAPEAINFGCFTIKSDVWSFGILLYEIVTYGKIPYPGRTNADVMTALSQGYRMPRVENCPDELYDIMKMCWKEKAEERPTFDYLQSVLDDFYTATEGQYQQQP
Glycogen synthase kinase-3 beta (Homo sapiens), sequence (P49841 whole entry, looked up): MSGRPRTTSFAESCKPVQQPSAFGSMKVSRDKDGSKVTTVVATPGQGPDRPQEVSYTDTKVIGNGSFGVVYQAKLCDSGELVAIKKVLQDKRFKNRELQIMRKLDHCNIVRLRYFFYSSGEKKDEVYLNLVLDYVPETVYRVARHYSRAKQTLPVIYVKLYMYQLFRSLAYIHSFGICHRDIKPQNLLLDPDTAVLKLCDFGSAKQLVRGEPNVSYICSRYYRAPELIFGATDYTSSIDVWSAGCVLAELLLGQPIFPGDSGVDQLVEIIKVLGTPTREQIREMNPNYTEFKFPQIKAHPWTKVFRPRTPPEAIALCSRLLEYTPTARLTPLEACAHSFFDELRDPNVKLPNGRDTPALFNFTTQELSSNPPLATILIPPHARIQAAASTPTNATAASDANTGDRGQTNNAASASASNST
Proto-oncogene tyrosine-protein kinase Src, sequence (P12931 2-536 limits assumed): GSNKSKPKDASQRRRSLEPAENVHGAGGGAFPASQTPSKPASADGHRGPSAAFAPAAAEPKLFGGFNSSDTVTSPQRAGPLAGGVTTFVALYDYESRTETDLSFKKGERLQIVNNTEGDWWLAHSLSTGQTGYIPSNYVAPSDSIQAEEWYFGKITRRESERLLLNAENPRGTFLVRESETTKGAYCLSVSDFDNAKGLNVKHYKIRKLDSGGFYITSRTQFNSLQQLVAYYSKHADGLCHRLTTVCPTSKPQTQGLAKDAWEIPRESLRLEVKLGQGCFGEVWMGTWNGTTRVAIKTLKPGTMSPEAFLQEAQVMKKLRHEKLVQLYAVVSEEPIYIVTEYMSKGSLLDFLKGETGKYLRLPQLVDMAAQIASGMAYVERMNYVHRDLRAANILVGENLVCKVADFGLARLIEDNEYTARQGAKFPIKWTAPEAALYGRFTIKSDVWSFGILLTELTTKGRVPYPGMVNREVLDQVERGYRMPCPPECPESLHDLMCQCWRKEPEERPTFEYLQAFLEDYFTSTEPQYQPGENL
Tyrosine-protein kinase Fyn, sequence (P06241 2-537 limits assumed): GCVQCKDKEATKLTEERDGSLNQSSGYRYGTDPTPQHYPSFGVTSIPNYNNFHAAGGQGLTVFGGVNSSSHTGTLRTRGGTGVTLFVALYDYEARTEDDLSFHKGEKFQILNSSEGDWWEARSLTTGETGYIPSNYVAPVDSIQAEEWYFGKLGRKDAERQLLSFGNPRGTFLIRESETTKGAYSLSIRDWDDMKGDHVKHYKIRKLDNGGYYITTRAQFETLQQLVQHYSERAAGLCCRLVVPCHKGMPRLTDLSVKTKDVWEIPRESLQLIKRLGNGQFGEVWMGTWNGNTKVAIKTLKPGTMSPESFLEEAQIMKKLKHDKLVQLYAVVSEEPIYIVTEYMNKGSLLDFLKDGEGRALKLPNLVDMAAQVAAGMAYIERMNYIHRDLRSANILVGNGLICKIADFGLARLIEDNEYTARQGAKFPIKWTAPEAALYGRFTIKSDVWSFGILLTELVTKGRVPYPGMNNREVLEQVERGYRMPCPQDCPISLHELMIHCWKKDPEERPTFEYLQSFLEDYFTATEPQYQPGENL
RAC-beta serine/threonine-protein kinase (Homo sapiens), sequence (P31751 whole entry): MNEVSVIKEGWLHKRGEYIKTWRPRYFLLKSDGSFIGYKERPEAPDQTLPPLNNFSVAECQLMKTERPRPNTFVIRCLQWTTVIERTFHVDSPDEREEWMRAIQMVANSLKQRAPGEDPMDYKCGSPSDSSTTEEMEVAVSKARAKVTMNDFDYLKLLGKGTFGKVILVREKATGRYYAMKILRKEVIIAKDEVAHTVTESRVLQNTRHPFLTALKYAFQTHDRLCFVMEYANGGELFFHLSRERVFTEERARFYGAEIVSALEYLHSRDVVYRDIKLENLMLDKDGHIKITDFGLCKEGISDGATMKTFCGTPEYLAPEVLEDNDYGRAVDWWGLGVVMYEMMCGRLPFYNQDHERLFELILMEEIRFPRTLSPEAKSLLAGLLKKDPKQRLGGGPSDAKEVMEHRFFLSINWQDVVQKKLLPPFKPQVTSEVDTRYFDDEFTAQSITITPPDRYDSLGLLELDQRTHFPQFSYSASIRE
RAC-alpha serine/threonine-protein kinase (Homo sapiens), sequence (P31749 whole entry): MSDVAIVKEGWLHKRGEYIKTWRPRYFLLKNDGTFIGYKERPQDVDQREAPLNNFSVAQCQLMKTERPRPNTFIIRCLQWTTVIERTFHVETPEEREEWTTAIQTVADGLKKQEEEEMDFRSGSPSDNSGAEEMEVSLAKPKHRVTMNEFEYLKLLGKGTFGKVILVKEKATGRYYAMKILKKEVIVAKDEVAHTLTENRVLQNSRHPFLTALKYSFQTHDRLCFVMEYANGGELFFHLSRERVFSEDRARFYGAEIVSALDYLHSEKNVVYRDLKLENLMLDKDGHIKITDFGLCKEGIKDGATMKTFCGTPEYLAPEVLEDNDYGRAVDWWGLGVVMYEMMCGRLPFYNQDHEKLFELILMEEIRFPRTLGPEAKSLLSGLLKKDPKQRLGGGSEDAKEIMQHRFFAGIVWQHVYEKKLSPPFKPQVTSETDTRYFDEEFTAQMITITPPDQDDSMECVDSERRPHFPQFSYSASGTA
MAP kinase-activated protein kinase 2, sequence (P49137 whole entry, looked up): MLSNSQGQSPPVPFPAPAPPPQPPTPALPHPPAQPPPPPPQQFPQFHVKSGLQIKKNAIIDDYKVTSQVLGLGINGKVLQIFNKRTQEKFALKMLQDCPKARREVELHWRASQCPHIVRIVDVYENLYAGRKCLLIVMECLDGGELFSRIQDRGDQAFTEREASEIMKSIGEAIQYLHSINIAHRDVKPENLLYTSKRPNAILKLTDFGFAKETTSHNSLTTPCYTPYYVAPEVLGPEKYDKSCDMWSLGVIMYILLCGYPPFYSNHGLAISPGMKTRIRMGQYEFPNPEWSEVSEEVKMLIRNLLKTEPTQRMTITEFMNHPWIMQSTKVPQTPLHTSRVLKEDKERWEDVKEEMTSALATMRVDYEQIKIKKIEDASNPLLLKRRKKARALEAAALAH
Serine/threonine-protein kinase Chk2, sequence (O96017 whole entry): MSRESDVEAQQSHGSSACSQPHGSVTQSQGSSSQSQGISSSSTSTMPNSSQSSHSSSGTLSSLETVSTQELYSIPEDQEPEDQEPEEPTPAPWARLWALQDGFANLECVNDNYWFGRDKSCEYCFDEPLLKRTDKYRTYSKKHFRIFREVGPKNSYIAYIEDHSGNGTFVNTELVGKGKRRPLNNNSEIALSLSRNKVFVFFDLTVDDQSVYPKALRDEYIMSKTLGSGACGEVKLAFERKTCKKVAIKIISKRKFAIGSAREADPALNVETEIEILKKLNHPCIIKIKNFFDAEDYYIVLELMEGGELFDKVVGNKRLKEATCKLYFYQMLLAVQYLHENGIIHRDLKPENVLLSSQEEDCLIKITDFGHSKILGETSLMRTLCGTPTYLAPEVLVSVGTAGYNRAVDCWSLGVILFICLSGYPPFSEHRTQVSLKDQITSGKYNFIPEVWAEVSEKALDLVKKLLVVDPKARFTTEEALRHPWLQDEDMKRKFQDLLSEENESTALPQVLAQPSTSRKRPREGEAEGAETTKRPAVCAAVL

| inhibition [2] [%] | inhibition [3] [%] | inhibition [4] [%] | inhibition [5] [%] | inhibition [6] [%] | inhibition [7] [%] | inhibition [8] [%] | inhibition [9] [%] | inhibition [10] [%] | inhibition [11] [%] | inhibition [12] [%] | inhibition [13] [%] | inhibition [14] [%] | inhibition [15] [%] | inhibition [16] [%] | inhibition [18] [%] | inhibition [19] [%] | inhibition [20] [%] | inhibition [21] [%] | inhibition [22] [%] | SMILES | other results |
| --- | --- | --- | --- | --- | --- | --- | --- | --- | --- | --- | --- | --- | --- | --- | --- | --- | --- | --- | --- | --- | --- |
| 21 | 3 | 39 | 48 | 34 | 3 | 12 | 22 | 4 | 40 | 12 | 14 | 4 | 14 | 75 | 40 | 1 | 58 | 65 | 41 | CC(C)(C)c1cc2[nH]nc(N)c2c(=O)[nH]1 | inhibition [23]: -9% |
| 59 | 4 | 58 | 69 | 67 | 6 | 15 | 35 | 15 | 58 | 44 | 63 | 5 | 21 | 79 | 63 | 12 | 74 | 63 | 89 | Nc1n[nH]c2cc(-c3cccs3)[nH]c(=O)c12 | inhibition [17]: 5% |
| 4 | 7 | 22 | 32 | 34 | 7 | 10 | 14 | 11 | 45 | 3 | 39 | 2 | 5 | 50 | 23 | 5 | 40 | 15 | 86 | Cc1cc2nc(-c3ccccc3)nc(N)c2c(=O)[nH]1 | inhibition [17]: 5% |

Further lines, the compound ahead of its results:

| SMILES | inhibition [2] [%] | inhibition [3] [%] | inhibition [4] [%] | inhibition [5] [%] | inhibition [6] [%] | inhibition [7] [%] | inhibition [8] [%] | inhibition [9] [%] | inhibition [10] [%] | inhibition [11] [%] | inhibition [12] [%] | inhibition [13] [%] | inhibition [14] [%] | inhibition [15] [%] | inhibition [16] [%] | inhibition [18] [%] | inhibition [19] [%] | inhibition [20] [%] | inhibition [21] [%] | inhibition [22] [%] | other results |
| --- | --- | --- | --- | --- | --- | --- | --- | --- | --- | --- | --- | --- | --- | --- | --- | --- | --- | --- | --- | --- | --- |
| O=C1Nc2ccccc2/C1=C1/Nc2ccccc2C1=O [INDIRUBIN] | – | – | – | – | – | – | – | – | – | – | – | – | – | – | – | – | – | – | – | – | solubility [1]: < 1 µg/mL |
| Nc1n[nH]c2cc(CC3CCNCC3)[nH]c(=O)c12 | 7 | 13 | 35 | -3 | 5 | 3 | 4 | 11 | -2 | 4 | 16 | 7 | 6 | 1 | 71 | -1 | 3 | 4 | 62 | 4 | inhibition [17]: -6% |
| Cc1cc2c(cn1)c(N)nn2C | 3 | 0 | -2 | 2 | 3 | 2 | 6 | 1 | 2 | 4 | 10 | 2 | -2 | -3 | 1 | 1 | 9 | 3 | -2 | 6 | inhibition [17]: -3% |
| Cc1cc2c(c(N)nn2C)c(N2CCOCC2)n1 | 3 | -8 | -2 | 9 | 17 | 2 | 4 | 1 | -1 | 10 | -5 | 15 | 12 | 3 | -2 | 17 | 5 | 7 | 4 | 8 | inhibition [17]: -4% |
